{
  "source": "paper PMC10685803",
  "about": "(RSC Chemical Biology, 2023)",
  "molecules": {"B1": {"name": "DAXX Helical Bundle domain (DHB_(DAXX), residues 55-144 hDAXX) (domain or fragment, human, UniProt Q9UER7 55-144, looked up)", "chain": "GKKCYKLENEKLFEEFLELCKMQTADHPEVVPFLYNRQQRAHSLFLASAEFCNILSRVLSRARSRPAKLYVYINELCTVLKAHSAKKKLN"}, "B2": {"name": "DAXX Interacting Domain of ATRX (DID_(ATRX), residues 1190-1325 hATRX) (domain or fragment, human, UniProt P46100 1190-1325, looked up)", "chain": "RTSTKRKQADITSSSSSDIEDDDQNSIGEGSSDEQKIKPVTENLVLSSHTGFCQSSGDEALSKSVPVTVDDDDDDNDPENRIAKKMLLEEIKANLSSDEDGSSDDEPEEGKKRTGKQNEENPGDEEAKNQVNSESD"}, "B3": {"name": "DIDATRX: DAXX Interacting Domain of ATRX, residues 1190–1325 hATRX, recombinant (protein)", "chain": "B2 chain", "modifications": "left off: His6, N-terminal, state not stated"}},
  "key": {"[1]": {"test": "Solubility limit of stitched peptides", "type": "physicochemical", "settings": "peptides synthesized with an N-terminal FAM moiety; method not described"}, "HCT116 cells": {"system": "HCT116 cells", "test": "Lactate dehydrogenase", "type": "cell-based", "settings": "chloroalkane versions, 2% serum, 4 and 24 h", "in_short": "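HCT116 cells were seeded at 5000 per well in DMEM/10% FCS for 24 h, then switched to medium with 2% FCS. They were given titrated peptide (up to 50 μM; 1% v/v DMSO final) for 4 or 24 h, with 1% DMSO-only controls. Released LDH was measured by colorimetric kit and normalised to 0.1% Triton X-100 lysis. Mean of three independent measurements ± 1 SD.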"}, "[2]": {"biological_target": "T1, DHBDAXX (residues 55-144 hDAXX) (Homo sapiens, UniProt Q9UER7)", "T1 sequence (Q9UER7 55-144)": "B1 chain", "test": "Fluorescence polarisation saturation binding of FAM-labelled peptide to DHBDAXX", "settings": "fluorescence anisotropy Kd"}, "[3]": {"biological_target": "B1", "test": "ITC"}, "[4]": {"biological_target": "B2", "test": "fluorescence polarisation"}, "[5]": {"biological_target": "B2", "test": "ITC"}, "[6]": {"biological_target": "T1, DHBDAXX (residues 55-144 hDAXX)", "settings": "read-out: Kd (competitive binding affinity); competitive displacement of FAM-SPEP7 from DHBDAXX"}, "[7]": {"biological_target": "T1, DHBDAXX (residues 55-144 hDAXX)", "test": "Isothermal titration calorimetry", "type": "binding", "settings": "ITC, 25 °C, ATRX fragments (Table 1), no unit in table"}},
  "data": [
    {"molecule": "CC[C@H](C)[C@@H]1NC(=O)[C@H](CCC(=O)O)NC(=O)[C@H](C)NC(=O)[C@H](CC(C)C)NC(=O)[C@H](CC(C)C)NC(=O)C2(CCCC=CCCCCCC[C@@](C)(C(=O)N[C@@H](CC(N)=O)C(=O)N[C@@H](CC(C)C)C(=O)N[C@@H](CO)C(N)=O)NC(=O)[C@H](CCCCN)NC1=O)CCCC=CCCC[C@](C)(NC(=O)[C@H](CCCNC(=N)N)NC(=O)[C@H](CC(N)=O)NC(=O)[C@H](CCC(=O)O)NC(=O)[C@@H]1CCCN1C(=O)[C@H](CC(=O)O)NC(=O)[C@H](CC(N)=O)NC(=O)[C@@H](N)CC(=O)O)C(=O)N[C@@H](C)C(=O)N[C@@H](CCCCN)C(=O)N[C@@H](CCCCN)C(=O)N2", "note": "(some centres unmarked) [STPEP2]", "values": [
      {"measurement": "solubility limit", "setting": "[1]", "value": 11, "unit": "µM"},
      {"measurement": "cellular toxicity (LDH release)", "setting": "HCT116 cells", "value": "no significant cellular toxicity"}
    ]},
    {"molecule": "CC[C@H](C)[C@@H]1NC(=O)[C@H](CCC(=O)O)NC(=O)[C@H](C)NC(=O)[C@H](CC(C)C)NC(=O)[C@H](CC(C)C)NC(=O)[C@H](C)NC(=O)C2(CCCC=CCCCCCC[C@@](C)(C(=O)N[C@@H](C)C(=O)N[C@@H](CC(N)=O)C(=O)N[C@@H](CC(C)C)C(=O)N[C@@H](CO)C(N)=O)NC1=O)CCCC=CCCC[C@](C)(NC(=O)[C@H](CC(N)=O)NC(=O)[C@H](CCC(=O)O)NC(=O)[C@@H]1CCCN1C(=O)[C@@H](N)CC(N)=O)C(=O)N[C@@H]([C@@H](C)CC)C(=O)N[C@@H](C)C(=O)N[C@@H](CCCCN)C(=O)N2", "note": "(some centres unmarked) [STPEP7]", "values": [
      {"measurement": "solubility limit", "setting": "[1]", "value": 49, "unit": "µM"},
      {"measurement": "fold decrease in binding compared to FAM-SPEP7", "setting": "[2]", "value": "~7", "unit": "fold"},
      {"measurement": "cellular toxicity (LDH release)", "setting": "HCT116 cells", "value": "no significant cellular toxicity"}
    ]},
    {"molecule": "PVTVDDDDDDNDPENRIAKKMLLEEIKANL (peptide, UniProt P46100 1255-1284, looked up)", "note": "[ATRX (1255–1284) peptide]", "values": [
      {"measurement": "dH", "setting": "[3]", "value": -10.6, "unit": "kcal/mol"}
    ]},
    {"molecule": "NDPENRIAKKMLLEEIKANLSSDEDG (peptide, UniProt P46100 1265-1290, looked up)", "note": "[ATRX (1265–1290) peptide]", "values": [
      {"measurement": "dH", "setting": "[3]", "value": -13.3, "unit": "kcal/mol"}
    ]},
    {"molecule": "B1", "values": [
      {"measurement": "Kd", "setting": "[4]", "value": 193, "unit": "nM"},
      {"measurement": "Kd", "setting": "[5]", "value": 80, "unit": "nM"}
    ]},
    {"molecule": "PENRIAKKMLLEEIKANLSSDEDG (peptide, UniProt P46100 1267-1290, looked up)", "note": "[ATRX (1267–1290) peptide]", "values": [
      {"measurement": "dH", "setting": "[3]", "value": -11.9, "unit": "kcal/mol"}
    ]},
    {"molecule": "PENRIAKKMLLEEIKANL (peptide, UniProt P46100 1267-1284, looked up)", "note": "[ATRX (1267–1284) peptide]", "values": [
      {"measurement": "dH", "setting": "[3]", "value": -9.3, "unit": "kcal/mol"}
    ]},
    {"molecule": "DDDDNDPENRIAKKMLLEEIKANLSSDEDG (peptide, UniProt P46100 1261-1290, looked up)", "note": "[ATRX (1261–1290) peptide]", "values": [
      {"measurement": "dH", "setting": "[3]", "value": -13.8, "unit": "kcal/mol"}
    ]},
    {"molecule": "PVTVDDDDDDNDPENRIAKKMLLEEIKANLSSDED (peptide, UniProt P46100 1255-1289, looked up)", "note": "[ATRX (1255–1289) peptide]", "values": [
      {"measurement": "dH", "setting": "[3]", "value": -12.2, "unit": "kcal/mol"}
    ]},
    {"molecule": "B2", "values": [
      {"measurement": "dH", "setting": "[3]", "value": -11.7, "unit": "kcal/mol"}
    ]},
    {"molecule": "B3", "values": [
      {"measurement": "Kd", "setting": "[6]", "value": 193, "unit": "nM"},
      {"measurement": "ΔG", "setting": "[7]", "value": "−9.69"},
      {"measurement": "−TΔS", "setting": "[7]", "value": 2.06},
      {"measurement": "ΔH", "setting": "[7]; error in parentheses", "value": "−11.7 (0.10)"}
    ]},
    {"molecule": "DNDPENRIAKKMLLEEIKANLS (peptide, UniProt P46100 1264-1285, looked up)", "note": "[PEP_(ATRX), peptide fragment of ATRX (1264–1285)]", "values": [
      {"measurement": "dH", "setting": "[3]", "value": -13.3, "unit": "kcal/mol"}
    ]},
    {"molecule": "DDNDPENRIAKKMLLEEIKANLSSDEDG (peptide, UniProt P46100 1263-1290, looked up)", "note": "[ATRX (1263–1290) peptide]", "values": [
      {"measurement": "dH", "setting": "[3]", "value": -13.4, "unit": "kcal/mol"}
    ]}
  ]
}
